High-throughput results deposited in PubChem by several laboratories.
Compounds with a hit are over-represented: about 2.2% of the library has one in this group of screens.
MT stabilizer = microtubule stabilizers in HeLa cells, primary screen, imaging, high-content imaging; AID 2205, 2009; 0.83% of 200,000 active; HeLa tubulin immunostaining HCS, 24 h; share of cells brighter than vehicle mean+2SD; % tubulin-high responders, % at 10 µM;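 active means plate Z-score above 3 for both tubulin-high and condensed-nucleus cell shares, with cell loss under 80%, at 10 µM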;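 further: anti alpha tubulin signal scored within the nucleus-defined area of each cell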
IEC-6 cytotox = cytotoxicity in IEC-6 intestinal epithelial cells, primary screen, cytotoxicity control for KLF5 inhibitor project, cell-based, luminescence | IEC-6 cytotoxicity, luminescence viability | inhibition, % at 5 µM | 0.78% of 290,000 active; in the data active means inhibition above about 22%
Ba/F3 V617F tox = reduced viability of JAK2V617F-dependent Ba/F3 cells, primary screen, JAK2V617F inhibitor project, cell-based, Ba/F3 EpoR-JAK2V617F, luminescence | ATP luminescence | inhibition, % at 5.6 µM | 1.1% of 220,000 active | AID 1446, 2008;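 active means inhibition above the campaign mean plus 3 SD over all tested compounds, cut at about 24% in these data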;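 further: cytokine-independent growth of Ba/F3 cells driven by EpoR plus mutant JAK2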
b-catenin transl = modulators of beta-catenin nuclear translocation, primary screen, imaging, HeLa cells, immunofluorescence, high-content. 0.3% of 190,000 active. nuclear translocation activity, % at 5 µM. AID 1665, 2009;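 active means nuclear translocation activity above 50% at 5 µM, with a well cell count of 50 or more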;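 further: per-cell ratio of nuclear to cytoplasmic median beta-catenin stain intensity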
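System: HeLa cells, endogenous beta-catenin; compound dosing: 5 µM primary single dose, 0.1% DMSO, 0.02–20 µM confirmation series; incubation: 24 h compound exposure at 37°C, 5% CO2; signal: beta-catenin immunofluorescence imaging with DAPI; evaluation: % activation, nuclear-to-cytoplasmic median beta-catenin signal ratio per cell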
APP transl inh = inhibitors of APP translation via 5'UTR reporter, primary screen, APP 5'UTR luciferase, SH-SY5Y cells; SH-SY5Y APP 5'UTR-luciferase reporter, luminescence; inhibition, % at 2 µM; 0.82% of 190,000 active;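 active means inhibition above a set limit, derived from the sample mean plus 3 SD, cut at about 45% in these data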
BaF3 tox = parental Ba/F3 cell viability inhibition, counter-screen for JAK2V617F inhibitor project, murine pro-B, CellTiter-Glo luminescence | CellTiter-Glo ATP luminescence | 1.1% of 220,000 active | inhibition, % at 5.6 µM;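 active means inhibition above a per-campaign cutoff, the mean inhibition of all tested compounds plus 3 SD, cut at about 27% in these data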
Large screens that a line does not name were inactive.

Cc1csc(NC(=O)CCNS(=O)(=O)c2ccc3c(c2)c(=O)n(C)c(=O)n3C)n1	BaF3 tox 94.4
CCn1c(=O)cc(SCC(=O)NCc2ccc(C)cc2)c2ccccc21	MT stabilizer 31
O=C(/C=C/c1cccnc1)/C=C/c1cccnc1	IEC-6 cytotox 49.1, Ba/F3 V617F tox 94.7, BaF3 tox 102.8 (no result: MT stabilizer, APP transl inh)
COc1ccccc1NC(=O)CCCN1C(=O)C2CC=CCC2C1=O (centres undefined)	none (no result: MT stabilizer, Ba/F3 V617F tox, b-catenin transl, APP transl inh, BaF3 tox)
Nc1nnc(SCC(=O)Nc2cccc3ccccc23)s1	none (no result: MT stabilizer, Ba/F3 V617F tox, b-catenin transl, APP transl inh, BaF3 tox)
CC(C)NC(=S)N(CCc1ccncc1)C(C)C	none
CN1C=C/C(=C\c2cc[n+](C)c3ccccc23)c2ccccc21	BaF3 tox 51
O=C1C=C(Nc2ccc(O)cc2)CC(c2ccco2)C1 (centres undefined)	MT stabilizer 46
CN(C)c1ccc(NC2=C(Cl)C(=O)c3ccccc3C2=O)cc1	IEC-6 cytotox 24.7, APP transl inh 93.9
O=C(O)c1ccccc1OCCOCCOc1ccccc1C(=O)O	none
O=C(C1=C[C@@H](c2ccccc2)C[C@@H](OCc2ccc(CO)cc2)O1)N1CCN(Cc2ccc3c(c2)OCO3)CC1	MT stabilizer 13
Cc1c(Cc2ccc3c(c2)OCO3)sc(NC(=O)C(C)(C)C)c1C#N	MT stabilizer 21.7
COc1cc2ncnc(N[C@H](C)c3ccccc3)c2cc1OC	none (no result: MT stabilizer, Ba/F3 V617F tox, b-catenin transl, APP transl inh, BaF3 tox)
O=C(Nc1cccnc1)c1ccc(COc2ccccc2Br)o1	MT stabilizer 25.6 (no result: b-catenin transl)
O=c1oc(-c2ccc(Br)cc2)nc2ccccc12	none (no result: MT stabilizer, Ba/F3 V617F tox, b-catenin transl, APP transl inh, BaF3 tox)
COc1cccc(C(=O)N/N=C/C(Br)=C/c2ccccc2)c1	MT stabilizer 23.0, b-catenin transl 59.9
Cc1cccc(NC(=O)CN2CCN(C(=O)C3CCCO3)CC2)c1C (centres undefined)	none (no result: MT stabilizer, Ba/F3 V617F tox, b-catenin transl, APP transl inh, BaF3 tox)
CC(OC(=O)c1ccccc1Oc1ccccc1)C(=O)NC1CC1 (centres undefined)	none
O=C(C1=C[C@@H](c2csc3ccccc23)C[C@@H](OCc2ccc(CO)cc2)O1)N1CCN(Cc2ccccc2)CC1	none
Cc1ccc2nc(C)c(C(=O)NN=C3CCN(C)CC3)n2c1	APP transl inh 68.1
CC1(C)Cc2nc3sc4c(=O)n(CC(=O)NCc5ccco5)cnc4c3cc2CO1	MT stabilizer 31.7
CCCCCCCCCn1ccc(=N)cc1	IEC-6 cytotox 54.3, Ba/F3 V617F tox 98.7, BaF3 tox 95.7 (no result: MT stabilizer, APP transl inh)
CC(C(=O)N1CCc2ccccc21)N1CCc2ccccc2C1 (centres undefined)	BaF3 tox 41.4
O=[N+]([O-])c1ccc(C[n+]2ccc(Cc3ccccc3)cc2)cc1	BaF3 tox 37.4
Cc1cc(F)c(F)c(C(=O)N2CCOCC2)c1Cl	none
O=C(NC1=C(Nc2ccc(Cl)cc2)C(=O)c2ccccc2C1=O)c1ccccc1	none
COc1ccc(CCNC(=O)CN2c3cccc4cccc(c34)S2(=O)=O)cc1OC	none (no result: MT stabilizer, Ba/F3 V617F tox, b-catenin transl, APP transl inh, BaF3 tox)
Cc1c(C(=O)N/N=C/c2ccc(Cl)cc2)[nH]c2ccc(Cl)cc12	b-catenin transl 119, APP transl inh 93
CCOC(=O)c1c(S(=O)(=O)NC2CCN(C(=O)OCC)CC2)c(C)n(C)c1C	none (no result: MT stabilizer, Ba/F3 V617F tox, b-catenin transl, APP transl inh, BaF3 tox)
CCOc1ccc(C2c3cc(OC)c(OC)cc3CC(=O)N2c2ccc(OC)cc2)cc1 (centres undefined)	MT stabilizer 42.3
COc1ccc(/C=C2\Cc3ccccc3C2=O)cc1OC	none (no result: MT stabilizer, APP transl inh)
COc1c(OC2OC(C(=O)O)C(O)C(O)C2O)cc(O)c2c(=O)cc(-c3ccccc3)oc12 (centres undefined)	BaF3 tox 28.6 (no result: b-catenin transl)
CC(CCc1ccccc1)NC(=O)COC(=O)c1ccc(NC(=O)CC#N)cc1 (centres undefined)	none (no result: MT stabilizer, Ba/F3 V617F tox, b-catenin transl, APP transl inh, BaF3 tox)
Cc1ccc(-n2c(-c3ccc(Br)cc3)c[n+]3c2CCc2ccc4cccnc4c2-3)cc1	IEC-6 cytotox 56.5, Ba/F3 V617F tox 97.0, BaF3 tox 91.3
Cc1ccc(NC(=O)CNCc2cccs2)cc1Br	none (no result: MT stabilizer, Ba/F3 V617F tox, b-catenin transl, APP transl inh, BaF3 tox)
Cc1nc2c3cc(F)ccc3n(CCN3CCCCC3)c2s1	MT stabilizer 14
O=C(NCc1ccccc1)C(c1ccc(F)cc1)N(C(=O)c1csnn1)C1CC1 (centres undefined)	none (no result: MT stabilizer, Ba/F3 V617F tox, b-catenin transl, APP transl inh, BaF3 tox)
CCOC(=O)c1sc(C)c(C(=O)NC2CCCCC2)c1N	b-catenin transl 118.5
O=C/C=C/c1c(-c2ccccc2)cc2oc3ccccc3cc1-2	none (no result: MT stabilizer, Ba/F3 V617F tox, b-catenin transl, APP transl inh, BaF3 tox)
CCOc1cccc2cc(-c3cn4cc(C)ccc4n3)c(=O)oc12	MT stabilizer 42.3
